Active and inactive are the calls of the source. The calls are words filed in the database; no cut-off is given here.
What was measured:
Format in all cases: cell-based
P2X purinoceptor 7 = molecular target: T1, P2X purinoceptor 7 (Homo sapiens, UniProt Q99572); experiment: Antagonist activity at human P2X7 receptor expressed in HEK293 cells assessed as reduction in benzoyl-ATP-induced YO-PRO-1 dye uptake pre-incubated for 20 mins before YO-PRO-1 addition and measured after 25 mins by fluorescence plate reader analysis relative to control
T1 sequence (Q99572 whole entry): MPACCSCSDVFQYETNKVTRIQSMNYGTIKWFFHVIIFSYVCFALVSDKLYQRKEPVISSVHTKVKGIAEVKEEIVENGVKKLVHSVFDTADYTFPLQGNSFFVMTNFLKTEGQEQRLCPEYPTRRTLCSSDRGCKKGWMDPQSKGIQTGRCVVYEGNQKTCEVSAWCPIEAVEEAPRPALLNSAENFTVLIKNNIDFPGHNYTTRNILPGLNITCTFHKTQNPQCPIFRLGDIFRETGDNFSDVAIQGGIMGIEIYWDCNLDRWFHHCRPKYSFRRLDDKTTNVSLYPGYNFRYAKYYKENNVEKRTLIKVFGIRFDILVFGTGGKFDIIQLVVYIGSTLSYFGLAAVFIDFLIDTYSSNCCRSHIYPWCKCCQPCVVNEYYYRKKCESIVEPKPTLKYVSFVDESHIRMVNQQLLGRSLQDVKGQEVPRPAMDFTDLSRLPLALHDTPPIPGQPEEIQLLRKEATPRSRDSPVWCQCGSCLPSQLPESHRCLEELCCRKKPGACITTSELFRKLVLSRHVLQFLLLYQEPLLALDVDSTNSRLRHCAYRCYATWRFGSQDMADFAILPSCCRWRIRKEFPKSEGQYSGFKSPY
How it was run: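 Stably transfected hP2X7-HEK293 cells, 48 h after seeding, in Mg²⁺-free Krebs-HEPES (0.2 mM CaCl₂, pH 7.4). Compound preincubation 20 min, then YO-PRO-1 2 μM, then BzATP 30 μM. Fluorescence at 485/520 nm read for 25 min. Each well normalized to Fmax (0.5% Triton X-100) and Fmin (2 M MnCl₂): F = (Fx − F0)/(Fmax − Fmin). Triplicates from three cultures. IC50 is the concentration halving BzATP-induced uptake.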

[1] = molecular target: T2, P2X purinoceptor 7 (Homo sapiens) (UniProt Q99572); experiment: Antagonist activity at human P2X7 receptor expressed in Xenopus laevis oocytes assessed as reduction in ATP-induced channel currents at 100 uM by TEVC electrophysiology assay relative to control; conditions: Oocyte, filed as antagonist
T2 sequence (whole entry): T1 sequence (Q99572 whole entry)
How it was run: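 Oocytes injected with 50 nL His-tagged hP2X7 cRNA (0.5 mg/mL), kept 1–2 days at 16–18 °C. Recorded in low divalent-cation solution (90 mM NaCl, 0.5 mM CaCl₂, 5 mM HEPES) at −70 mV. ATP 300 μM for 2 s after 3 min static compound incubation. Current normalized to control amplitude. Triplicates from three oocytes, two frogs.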

[2] = molecular target: T3, P2X purinoceptor 7 (Rattus norvegicus) (UniProt Q64663); experiment: Antagonist activity at rat P2X7 receptor expressed in Xenopus laevis oocytes assessed as reduction in ATP-induced channel currents at 100 uM by TEVC electrophysiology assay relative to control; conditions: Oocyte, filed as antagonist
T3 sequence (whole entry): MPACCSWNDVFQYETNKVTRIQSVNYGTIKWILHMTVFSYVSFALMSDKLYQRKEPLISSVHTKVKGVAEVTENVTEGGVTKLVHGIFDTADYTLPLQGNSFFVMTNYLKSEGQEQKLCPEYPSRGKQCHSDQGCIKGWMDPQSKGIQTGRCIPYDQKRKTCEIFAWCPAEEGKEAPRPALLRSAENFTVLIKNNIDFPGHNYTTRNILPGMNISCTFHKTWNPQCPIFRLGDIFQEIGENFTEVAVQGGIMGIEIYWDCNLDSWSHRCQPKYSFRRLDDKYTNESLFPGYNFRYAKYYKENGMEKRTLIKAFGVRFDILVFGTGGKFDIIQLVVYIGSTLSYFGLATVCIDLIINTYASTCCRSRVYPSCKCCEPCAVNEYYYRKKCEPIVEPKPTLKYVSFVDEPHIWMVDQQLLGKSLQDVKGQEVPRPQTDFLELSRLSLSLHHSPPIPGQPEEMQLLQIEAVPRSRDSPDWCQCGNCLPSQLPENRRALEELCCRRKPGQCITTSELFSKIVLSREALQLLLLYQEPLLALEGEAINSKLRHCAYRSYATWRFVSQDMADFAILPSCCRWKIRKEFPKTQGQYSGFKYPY
How it was run: (§1)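 Two-electrode voltage clamp at −70 mV in low divalent-cation solution, oocytes incubated 1–2 days at 16–18 °C after 50 nL cRNA injection: rP2X1 and rP2X4 at 0.5 mg/mL, rP2X2 0.1 mg/mL, rP2X7 25 μg/mL. ATP 10 μM for rP2X1 and rP2X2, 30 μM for rP2X4 and rP2X7. Compound applied 3 min without perfusion. Currents normalized to control; three oocytes from two frogs.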

[3] = molecular target: T4, P2X purinoceptor 4 (Rattus norvegicus) (UniProt P51577); experiment: Antagonist activity at rat P2X4 receptor expressed in Xenopus laevis oocytes assessed as reduction in ATP-induced channel currents at 100 uM by TEVC electrophysiology assay relative to control; conditions: Oocyte; how it was run: as §1
T4 sequence (whole entry): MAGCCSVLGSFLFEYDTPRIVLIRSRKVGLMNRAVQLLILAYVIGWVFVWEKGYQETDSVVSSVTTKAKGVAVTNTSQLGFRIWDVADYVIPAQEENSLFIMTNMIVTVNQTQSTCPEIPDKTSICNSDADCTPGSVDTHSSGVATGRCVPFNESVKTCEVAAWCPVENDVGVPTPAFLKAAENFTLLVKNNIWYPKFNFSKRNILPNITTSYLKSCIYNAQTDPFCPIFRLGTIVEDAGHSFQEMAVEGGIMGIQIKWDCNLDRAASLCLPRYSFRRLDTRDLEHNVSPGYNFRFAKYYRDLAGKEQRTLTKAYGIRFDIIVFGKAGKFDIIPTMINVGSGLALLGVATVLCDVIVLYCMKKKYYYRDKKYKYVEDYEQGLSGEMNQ

IC50 (P2X purinoceptor 7): 9 µM | inhibition [1]: 47% | inhibition [2]: Active | inhibition [3]: inactive
Compound: O=C(Cn1cnc2c(Cl)ncnc21)c1ccc(Cl)cc1Cl

Reference: ChEMBL document CHEMBL4706687, “Synthesis and Pharmacological Evaluation of Novel Non-nucleotide Purine Derivatives as P2X7 Antagonists for the Treatment of Neuroinflammation” (J Med Chem, 2021)
